The test system of data set [1] is Human immunodeficiency virus 1. Nature of the data set: Antiviral activity against HIV1 infected in human MT4 cells assessed as inhibition of virus-induced cytopathic effect. In kind it is functional, organism-based. The settings on record: Human immunodeficiency virus 1, MT4. In short, it runs like this: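 MT-4/MTT assay: MT-4 cells were infected with 100–300 CCID50 of an HIV-1 IIIB stock, titrated on MT-4 cells, in the presence of fivefold serial compound dilutions. Cell protection from virus-induced cytopathic effect was read spectrophotometrically as MTT reduction to formazan by viable cells. EC50 is the concentration giving 50% protection. Averages ± SD.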
(In general: Damage to the host cells serves as the signal in cytopathic effect assays.)

Data set [2] concerns MT4. In words: Cytotoxicity against human MT4 cells by MTT assay. In kind it is cell-based. In short, it runs like this: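 Run in parallel with the antiviral MT-4/MTT assay, using fivefold serial compound dilutions. Viability was read spectrophotometrically as MTT reduction to formazan by mitochondrial dehydrogenase. CC50 is the concentration reducing MT-4 viability by 50%. Averages ± SD.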

Data set [3] is described as follows: Selectivity index, ratio of CC50 for human MT4 cells to EC50 for HIV1 cells. The class given is toxicity, cell-based. The settings on record: read-out: Selectivity Index. In short, it runs like this:
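MT-4/MTT assay in human MT-4 lymphocytes. Cells were infected with 100–300 CCID50 of HIV-1 strain IIIB, titrated on MT-4 cells, in the presence of fivefold serial compound dilutions. Viability was read spectrophotometrically as MTT reduced to formazan. EC50 is 50% protection against virus-induced cytopathic effect; CC50 was determined in parallel. SI is calculated as CC50/EC50.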

The target in data set [4] is T1, Human immunodeficiency virus type 1 integrase (Human immunodeficiency virus 1, UniProt Q7ZJM1).
T1 sequence (Q7ZJM1 whole entry): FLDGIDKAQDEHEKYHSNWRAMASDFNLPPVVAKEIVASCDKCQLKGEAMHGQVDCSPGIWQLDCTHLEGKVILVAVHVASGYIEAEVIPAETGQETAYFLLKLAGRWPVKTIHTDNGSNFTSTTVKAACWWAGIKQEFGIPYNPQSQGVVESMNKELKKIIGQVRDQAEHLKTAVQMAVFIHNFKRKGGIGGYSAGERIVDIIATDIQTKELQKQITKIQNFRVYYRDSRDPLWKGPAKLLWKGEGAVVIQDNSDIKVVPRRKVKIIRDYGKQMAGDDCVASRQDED
Data set [5] deals with T1, Human immunodeficiency virus type 1 integrase. The source holds these as a separate data set.

29 compounds from ChEMBL document CHEMBL1212853, “New chloro,fluorobenzylindole derivatives as integrase strand-transfer inhibitors (INSTIs) and their mode of action” (Bioorg Med Chem, 2010) can be followed below.

One may read the EC50 as the concentration that produces a half-maximal response. As a reminder, the IC50 is the concentration that gives 50% inhibition. A lower IC50 goes with greater potency. Take `COc1cccc2c1c(C(=O)/C=C(\O)C(=O)O)cn2Cc1cccc(Cl)c1`: the values for the EC50 in data set [1] and in data set [2] were 0.64 µM and 30.2 µM, respectively. Further, the selectivity ratio in data set [3] stood at 47. Also, the values for the IC50 in data set [4] and in data set [5] were 0.13 µM and 0.03 µM, respectively.

Turning to `COc1cccc2c1c(C(=O)/C=C(\O)C(=O)O)cn2Cc1ccc(Cl)cc1`, the EC50 worked out at 20.6 µM in data set [1] and 33.5 µM in data set [2]. For the same compound, the selectivity ratio in data set [3] came to 2. For the same compound, the results for the IC50 in data set [4] and in data set [5] were 1.02 µM and 0.59 µM, respectively.

Regarding `COc1cccc2c1c(C(=O)/C=C(\O)C(=O)O)cn2Cc1cccc(F)c1Cl`, the EC50 was 0.36 µM in data set [1] and 6.5 µM in data set [2]. In addition, in data set [3], the selectivity ratio is 18. The figures for the IC50 in data set [4] and in data set [5] were 5.24 µM and 12.7 µM, respectively.

For `COc1cccc2c1c(C(=O)/C=C(\O)C(=O)O)cn2Cc1ccc(F)cc1Cl`, the EC50 in data set [1] was 4.3 µM; in data set [2] it was 47.2 µM. Moreover, the selectivity ratio in data set [3] was found to be 11. Further, the IC50 turned out to be 0.54 µM in data set [4] and 0.06 µM in data set [5].

With `COc1cccc2c1c(C(=O)/C=C(\O)C(=O)O)cn2Cc1cc(F)ccc1Cl`, the results for the EC50 in data set [1] and in data set [2] were 3.3 µM and 26.3 µM, respectively. For the same compound, the selectivity ratio in data set [3] was determined as 8. Also, the IC50 worked out at 0.42 µM in data set [4] and 0.27 µM in data set [5].

For `COc1cccc2c1c(C(=O)/C=C(\O)C(=O)O)cn2Cc1c(F)cccc1Cl`, the EC50 in data set [1] came out at 0.56 µM; in data set [2] it was 62 µM. For the same compound, the selectivity ratio in data set [3] turned out to be 111. Moreover, the IC50 in data set [4] was 0.53 µM; in data set [5] it was 0.13 µM.

As to `COc1cccc2c1c(C(=O)/C=C(\O)C(=O)O)cn2Cc1cccc(Cl)c1F`, the EC50 came to 0.43 µM in data set [1] and 15 µM in data set [2]. In data set [3], the selectivity ratio was found to be 35. Besides, the IC50 in data set [4] came out at 0.74 µM; in data set [5], 0.03 µM.

With `COc1cccc2c1c(C(=O)/C=C(\O)C(=O)O)cn2Cc1ccc(F)c(Cl)c1`, the results for the EC50 in data set [1] and in data set [2] were 0.43 µM and 31.7 µM, respectively. Also, the selectivity ratio in data set [3] was 74. Further, the results for the IC50 in data set [4] and in data set [5] were 0.04 µM and 0.12 µM, respectively.

Take `COc1cccc2c1c(C(=O)/C=C(\O)C(=O)O)cn2Cc1cc(F)cc(Cl)c1`: the EC50 was 0.52 µM in data set [1] and 32.1 µM in data set [2]. In addition, in data set [3], the selectivity ratio is 62. For the same compound, the concentration for half-maximal inhibition (IC50) in data set [4] came to 0.24 µM; in data set [5], 0.25 µM.

Take `COc1cccc2c1c(C(=O)/C=C(\O)C(=O)O)cn2Cc1cc(Cl)ccc1F`: the EC50 in data set [1] is 4.17 µM; in data set [2], 10.8 µM. Moreover, the selectivity ratio in data set [3] was determined as 3. For the same compound, the IC50 in data set [4] was 0.32 µM; in data set [5] it was 0.09 µM.

On to `COc1cccc2c1c(C(=O)/C=C(\O)C(=O)O)cn2Cc1ccc(Cl)cc1F`, for which the EC50 in data set [1] was above 22.5 µM; in data set [2] it was 23 µM. Further, the selectivity ratio in data set [3] is below 1. In addition, the IC50 in data set [4] was 2.53 µM; in data set [5], 5.52 µM.

With `COc1cccc2c1c(C(=O)/C=C(\O)C(=O)O)cn2Cc1ccc(Cl)c(F)c1`, the EC50 in data set [1] is above 23.3 µM; in data set [2], 23.3 µM. In data set [3], the selectivity ratio is below 1. The IC50 in data set [4] came to 3.33 µM; in data set [5], 4.58 µM.

Regarding `CCOC(=O)/C(O)=C/C(=O)c1cn(Cc2ccccc2Cl)c2cccc(OC)c12`, the EC50 in data set [1] is 2.51 µM; in data set [2], 34.5 µM. Besides, the selectivity ratio in data set [3] amounted to 14. In addition, the IC50 in data set [4] was determined as 13.1 µM; in data set [5], 0.73 µM.

`CCOC(=O)/C(O)=C/C(=O)c1cn(Cc2cccc(Cl)c2)c2cccc(OC)c12`: the EC50 stood at 3.25 µM in data set [1] and 52.9 µM in data set [2]. In addition, in data set [3], the selectivity ratio turned out to be 17. Also, the IC50 in data set [4] stood at 4.78 µM; in data set [5], 2.89 µM.

On to `CCOC(=O)/C(O)=C/C(=O)c1cn(Cc2ccc(Cl)cc2)c2cccc(OC)c12`, for which the EC50 in data set [1] and in data set [2] was 41.3 µM each time. In addition, the selectivity ratio in data set [3] was determined as 1. In addition, the IC50 in data set [4] is 5.78 µM; in data set [5] it was 8.26 µM.

As for `CCOC(=O)/C(O)=C/C(=O)c1cn(Cc2cccc(F)c2Cl)c2cccc(OC)c12`, the EC50 was 2.52 µM in data set [1] and 18.5 µM in data set [2]. In data set [3], the selectivity ratio worked out at 7. The values for the half-inhibitory concentration (IC50) in data set [4] and in data set [5] were 1.39 µM and 9.2 µM, respectively.

For the compound `CCOC(=O)/C(O)=C/C(=O)c1cn(Cc2ccc(F)cc2Cl)c2cccc(OC)c12`, the values for the EC50 in data set [1] and in data set [2] were 4.06 µM and 51.4 µM, respectively. Besides, the selectivity ratio in data set [3] was 13. Further, the results for the IC50 in data set [4] and in data set [5] were 1.74 µM and 2.56 µM, respectively.

On to `CCOC(=O)/C(O)=C/C(=O)c1cn(Cc2cc(F)ccc2Cl)c2cccc(OC)c12`, for which the EC50 in data set [1] is 16.4 µM; in data set [2], 39.6 µM. Further, the selectivity ratio in data set [3] is 3. Further, the IC50 in data set [4] worked out at 2.7 µM; in data set [5] it was 2.94 µM.

On to `CCOC(=O)/C(O)=C/C(=O)c1cn(Cc2c(F)cccc2Cl)c2cccc(OC)c12`, for which the EC50 in data set [1] stood at 4.66 µM; in data set [2], 25.4 µM. In addition, in data set [3], the selectivity ratio came to 5. The figures for the IC50 in data set [4] and in data set [5] were 2.86 µM and 1.2 µM, respectively.

Turning to `CCOC(=O)/C(O)=C/C(=O)c1cn(Cc2cccc(Cl)c2F)c2cccc(OC)c12`, the EC50 came out at 2.31 µM in data set [1] and 46.9 µM in data set [2]. The selectivity ratio in data set [3] was 20. The IC50 in data set [4] worked out at 1.37 µM; in data set [5], 0.74 µM.

With `CCOC(=O)/C(O)=C/C(=O)c1cn(Cc2ccc(F)c(Cl)c2)c2cccc(OC)c12`, the EC50 amounted to 1.87 µM in data set [1] and 49.3 µM in data set [2]. Further, in data set [3], the selectivity ratio is 26. For the same compound, the IC50 in data set [4] stood at 0.36 µM; in data set [5] it was 0.07 µM.

For the compound `CCOC(=O)/C(O)=C/C(=O)c1cn(Cc2cc(F)cc(Cl)c2)c2cccc(OC)c12`, the EC50 in data set [1] came to 4.27 µM; in data set [2] it was 58.2 µM. Also, the selectivity ratio in data set [3] turned out to be 14. Moreover, the IC50 in data set [4] was 1.3 µM; in data set [5] it was 3.17 µM.

In the case of `CCOC(=O)/C(O)=C/C(=O)c1cn(Cc2cc(Cl)ccc2F)c2cccc(OC)c12`, the EC50 in data set [1] and in data set [2] was 18.1 µM throughout. The selectivity ratio in data set [3] stood at 1. The figures for the IC50 in data set [4] and in data set [5] were 1.61 µM and 0.89 µM, respectively.

As to `CCOC(=O)/C(O)=C/C(=O)c1cn(Cc2ccc(Cl)cc2F)c2cccc(OC)c12`, the results for the EC50 in data set [1] and in data set [2] were above 17 µM and 17 µM, respectively. In addition, the selectivity ratio in data set [3] was below 1. Also, the values for the IC50 in data set [4] and in data set [5] were 1.15 µM and 3.32 µM, respectively.

For the compound `CCOC(=O)/C(O)=C/C(=O)c1cn(Cc2ccc(Cl)c(F)c2)c2cccc(OC)c12`, the EC50 was above 63.7 µM in data set [1] and 63.7 µM in data set [2]. Besides, in data set [3], the selectivity ratio was below 1. The IC50 worked out at 5.05 µM in data set [4] and 20.4 µM in data set [5].

In the case of `COc1cccc2c1c(C(=O)/C=C(\O)C(=O)O)cn2Cc1ccccc1Cl`, the EC50 in data set [1] worked out at 0.42 µM; in data set [2], 27 µM. The selectivity ratio in data set [3] was 64. The IC50 in data set [4] was found to be 0.71 µM; in data set [5], 0.52 µM.

Take `COc1cc2c(cc1Cc1cccc(Cl)c1F)c(=O)c(C(=O)O)cn2[C@H](CO)C(C)C`: the EC50 in data set [2] was found to be 2.12 µM.

In data set [2], `Cc1nnc(C(=O)NC(C)(C)c2nc(C(=O)NCc3ccc(F)cc3)c(O)c(=O)n2C)o1` came in with an EC50 above 18 µM.

In the case of `COc1cccc2c1c(C(=O)/C=C(\O)C(=O)O)cn2Cc1ccc(F)cc1`, the EC50 in data set [2] worked out at 41.1 µM. Moreover, the selectivity ratio in data set [3] turned out to be 70.
